Test results from ChEMBL document CHEMBL3425449, “Identification of MK-8133: An orexin-2 selective receptor antagonist with favorable development properties” (Bioorg Med Chem Lett, 2015).
In brackets after ≈: the same amount, converted by molar mass.

Assays:
Orexin receptor type 2 [1] = molecular target: T1, Orexin receptor type 2 (Homo sapiens, UniProt O43614); assay: Antagonist activity against human OX2R expressed in CHOK1 cells assessed as inhibition of orexin A-induced […] Ca2+ mobilization by FLIPR assay; assay type: functional, cell-based, CHO-K1
T1 sequence (O43614 whole entry): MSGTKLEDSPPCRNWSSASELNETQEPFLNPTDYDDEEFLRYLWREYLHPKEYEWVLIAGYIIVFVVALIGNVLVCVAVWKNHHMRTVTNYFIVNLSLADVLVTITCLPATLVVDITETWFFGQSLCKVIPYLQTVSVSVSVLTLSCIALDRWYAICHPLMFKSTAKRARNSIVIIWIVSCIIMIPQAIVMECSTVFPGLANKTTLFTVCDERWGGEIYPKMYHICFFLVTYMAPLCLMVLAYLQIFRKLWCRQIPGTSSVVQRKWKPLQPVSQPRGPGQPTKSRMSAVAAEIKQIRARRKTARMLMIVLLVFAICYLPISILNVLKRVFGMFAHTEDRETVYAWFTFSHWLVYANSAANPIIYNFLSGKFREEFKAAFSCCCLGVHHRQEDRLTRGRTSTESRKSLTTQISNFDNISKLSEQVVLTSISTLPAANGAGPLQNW
Method in brief: (§1)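 Cell-based FLIPR assay measuring Ca2+ flux as the functional read-out of orexin receptor antagonism. Target is the human orexin receptor expressed in CHO-K1 cells.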

[2] = molecular target: T2, Orexin/Hypocretin receptor type 1 (Homo sapiens, UniProt O43613); assay: Antagonist activity against human OX1R expressed in CHOK1 cells assessed as inhibition of orexin A-induced […] Ca2+ mobilization by FLIPR assay; assay type: functional, cell-based, CHO-K1; method in brief: as §1
T2 sequence (O43613 whole entry): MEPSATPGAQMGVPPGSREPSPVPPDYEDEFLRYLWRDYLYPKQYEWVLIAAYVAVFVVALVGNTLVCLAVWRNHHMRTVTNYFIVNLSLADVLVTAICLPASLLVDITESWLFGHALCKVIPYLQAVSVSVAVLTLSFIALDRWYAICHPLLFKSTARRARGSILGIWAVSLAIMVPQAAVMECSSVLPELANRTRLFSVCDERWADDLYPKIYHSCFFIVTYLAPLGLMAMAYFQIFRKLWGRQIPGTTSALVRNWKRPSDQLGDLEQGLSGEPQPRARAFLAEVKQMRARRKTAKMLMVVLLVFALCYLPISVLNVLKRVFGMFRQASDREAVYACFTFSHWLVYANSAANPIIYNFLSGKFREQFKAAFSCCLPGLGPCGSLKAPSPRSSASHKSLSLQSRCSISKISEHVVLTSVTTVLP

CHO-K1 = assay: Selectivity index, ratio of IC50 for human OX1R expressed in CHOK1 cells to IC50 for human OX2R expressed in CHOK1 cells by FLIPR assay; assay type: cell-based
Method in brief: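 Ratio of OX1R FLIPR IC50 to OX2R FLIPR IC50. Both come from Ca2+-flux assays on human orexin receptors expressed in CHO-K1 cells, each averaged over n ≥ 2 experiments.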

[3] = Intrinsic clearance in human microsomes; assay type: ADME, Microsome
[4] = Solubility of the compound at pH 7; assay type: physicochemical; conditions: buffer
[5] = Lipophilicity, log D of the compound by HPLC method; assay type: physicochemical
Orexin receptor type 2 [6] = molecular target: T1, Orexin receptor type 2; assay: Displacement of [3H]-(S)-N-(2-(1H-pyrrol-1-yl)phenyl)-1-(2-(1-methyl-1H-benzo[d]imidazol-2-ylthio)acetyl)pyrrolidine-2-carboxamide from human OX2R expressed in CHOK1 cells by radioligand binding assay; assay type: cell-based, CHO-K1
Method in brief: (§2)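 Radioligand competition binding on membranes from CHO-K1 cells overexpressing the human orexin receptor.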

[7] = molecular target: T2, Orexin/Hypocretin receptor type 1; assay: Displacement of [3H]-(S)-N-(biphenyl-2-yl)-1-(2-(1-methyl-1H-benzo[d]imidazol-2-ylthio)acetyl)pyrrolidine-2-carboxamide from human OX1R expressed in CHOK1 cells by radioligand binding assay; assay type: cell-based, CHO-K1; method in brief: as §2
[8] = Oral bioavailability in Wistar Han rat at 10 mg/kg; assay type: ADME, organism-based; conditions: in vivo
Method in brief: (§3)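 Pharmacokinetics in Wistar Han rats (n = 2) after intravenous and oral dosing. Oral dose was 10 mg/kg in PEG400:Tween80/water 40:10:50. IV dose was 2 mg/kg in DMSO/PEG400/water 20:60:20.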

[9] = Half life in Wistar Han rat at 10 mg/kg, po or 2 mg/kg, iv; assay type: ADME, organism-based; conditions: in vivo; method in brief: as §3
[10] = Clearance in Wistar Han rat at 10 mg/kg, po or 2 mg/kg, iv; assay type: ADME, organism-based; conditions: in vivo; method in brief: as §3
[11] = Volume of distribution at steady state in Wistar Han rat at 10 mg/kg, po or 2 mg/kg, iv; assay type: ADME, organism-based; conditions: in vivo, read-out: Vdss; method in brief: as §3
[12] = Oral bioavailability in dog at 10 mg/kg; assay type: ADME, organism-based, Canis lupus familiaris; conditions: in vivo
Method in brief: (§4)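 Dog pharmacokinetics determined after intravenous and oral administration.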

[13] = Half life in dog at 10 mg/kg, po or 2 mg/kg, iv; assay type: ADME, organism-based, Canis lupus familiaris; conditions: in vivo; method in brief: as §4
[14] = Clearance in dog at 10 mg/kg, po or 2 mg/kg, iv; assay type: ADME, organism-based, Canis lupus familiaris; conditions: in vivo; method in brief: as §4
[15] = Volume of distribution at steady state in dog at 10 mg/kg, po or 2 mg/kg, iv; assay type: ADME, organism-based, Canis lupus familiaris; conditions: in vivo, read-out: Vdss; method in brief: as §4
Plasma [16] = assay: Stability in rat plasma; assay type: ADME, cell-free
Plasma [17] = assay: Stability in human plasma; assay type: ADME, cell-free

Compound	IC50 (Orexin receptor type 2 [1])	IC50 [2]	Ki (Orexin receptor type 2 [6])	Ki [7]	Ratio IC50 (CHO-K1)	other results
C[C@@H]1CC[C@@H](Oc2cc(-c3ccccc3)ccn2)CN1C(=O)c1ccccc1-n1nccn1	0.045 µM	2.4 µM	0.0038 µM	0.36 µM	54	–
Cc1ccnc(O[C@@H]2CC[C@@H](C)N(C(=O)c3ccccc3-n3nccn3)C2)c1	–	0.788 µM	0.0026 µM	0.166 µM	49	–
COc1ccnc(O[C@@H]2CC[C@@H](C)N(C(=O)c3ccccc3-n3nccn3)C2)c1	–	–	0.0013 µM	0.14 µM	49	–
C[C@@H]1CC[C@@H](Oc2cc(F)ccn2)CN1C(=O)c1ccccc1-n1nccn1	–	–	0.0039 µM	0.43 µM	68	–
C[C@@H]1CC[C@@H](Oc2cc(C(F)(F)F)ccn2)CN1C(=O)c1ccccc1-n1nccn1	–	0.37 µM	0.0002 µM	0.064 µM	21	–
Cc1cccnc1O[C@@H]1CC[C@@H](C)N(C(=O)c2ccccc2-n2nccn2)C1	–	–	0.621 µM	4.76 µM	–	–
C[C@@H]1CC[C@@H](Oc2cc(C(=O)N(C)C)ccn2)CN1C(=O)c1ccccc1-n1nccn1	0.095 µM	> 10 µM	0.0065 µM	0.47 µM	> 105	–
C[C@@H]1CC[C@@H](Oc2cc(N(C)C)ccn2)CN1C(=O)c1ccccc1-n1nccn1	0.13 µM	1.5 µM	0.0045 µM	1.4 µM	12	–
C[C@@H]1CC[C@@H](Oc2cc(C#N)ccn2)CN1C(=O)c1ccccc1OC(F)F	0.037 µM	> 10 µM	–	–	> 314	CLint scaled [3]: 43 mL/min/kg; solubility [4]: Insoluble; logD [5]: ND(Insoluble)
CC(C)OC(=O)c1ccccc1C(=O)N1C[C@H](Oc2cc(C#N)ccn2)CC[C@H]1C	0.038 µM	3.3 µM	–	–	87	solubility ([4]; read-out: solubility): 115 µM (≈ 46.9 µg/mL); logD ([5]; read-out: logD): 3.6
C[C@@H]1CC[C@@H](Oc2ccccn2)CN1C(=O)c1ccccc1-n1nccn1	–	–	2.4 µM	14 µM	–	–

Continued by falling IC50 (Orexin receptor type 2 [1]), values first:

IC50 (Orexin receptor type 2 [1])	IC50 [2]	Ki (Orexin receptor type 2 [6])	Ki [7]	Compound	Ratio IC50 (CHO-K1)	other results
0.033 µM	0.745 µM	0.0076 µM	0.012 µM	Cc1cccc(O[C@@H]2CC[C@@H](C)N(C(=O)c3ccccc3-n3nccn3)C2)n1	23	–
0.032 µM	> 10 µM	–	–	C[C@@H]1CC[C@@H](Oc2cc(C#N)ccn2)CN1C(=O)c1ccccc1CC(F)(F)F	> 312	CLint scaled [3]: 132 mL/min/kg; solubility ([4]; read-out: solubility): 95 µM (≈ 38.3 µg/mL); logD ([5]; read-out: logD): 3.6
0.025 µM	8.4 µM	–	–	Cc1nc(-c2ccccc2C(=O)N2C[C@H](Oc3cc(C#N)ccn3)CC[C@H]2C)no1	361	CLint scaled [3]: 23 mL/min/kg; solubility ([4]; read-out: solubility): 162 µM (≈ 65.4 µg/mL); logD ([5]; read-out: logD): 3; bioavailability [8]: 26%; half-life [9]: 1.3 h; clearance [10]: 30 mL/min/kg; Vd [11]: 1.3 L/kg; bioavailability [12]: 54%; half-life [13]: 1.5 h; clearance [14]: 4.6 mL/min/kg; Vd [15]: 0.54 L/kg
0.022 µM	1.8 µM	0.0039 µM	0.31 µM	COC(=O)c1ccnc(O[C@@H]2CC[C@@H](C)N(C(=O)c3ccccc3-n3nccn3)C2)c1	82	–
0.021 µM	7.1 µM	–	–	CCOC(=O)c1ccccc1C(=O)N1C[C@H](Oc2cc(C#N)ccn2)CC[C@H]1C	349	CLint scaled [3]: 37 mL/min/kg; solubility ([4]; read-out: solubility): 121 µM (≈ 47.6 µg/mL); logD ([5]; read-out: logD): 3.2
0.021 µM	10 µM	–	–	COC(=O)c1ccccc1C(=O)N1C[C@H](Oc2cc(C#N)ccn2)CC[C@H]1C	> 490	CLint scaled [3]: < 16 mL/min/kg; solubility ([4]; read-out: solubility): 151 µM (≈ 57.3 µg/mL); logD ([5]; read-out: logD): 2.9; Stability (Plasma [16]): Unstable; Stability (Plasma [17]): Unstable
0.016 µM	0.51 µM	0.0009 µM	0.35 µM	C[C@@H]1CC[C@@H](Oc2cc(S(C)(=O)=O)ccn2)CN1C(=O)c1ccccc1-n1nccn1	33	–
0.013 µM	3.8 µM	–	0.83 µM	C[C@@H]1CC[C@@H](Oc2cc(C#N)ccn2)CN1C(=O)c1ccccc1-n1nccn1	293	CLint scaled [3]: 16 mL/min/kg; solubility ([4]; read-out: solubility): 148 µM (≈ 57.5 µg/mL); logD ([5]; read-out: logD): 3; bioavailability [8]: 17%; half-life [9]: 1.7 h; clearance [10]: 18 mL/min/kg; Vd [11]: 1.7 L/kg; bioavailability [12]: 13%; half-life [13]: 1.1 h; clearance [14]: 27 mL/min/kg; Vd [15]: 1.5 L/kg
0.011 µM	0.31 µM	0.0006 µM	0.057 µM	CCc1ccnc(O[C@@H]2CC[C@@H](C)N(C(=O)c3ccccc3-n3nccn3)C2)c1	28	–
0.011 µM	–	0.0014 µM	0.12 µM	C[C@@H]1CC[C@@H](Oc2cc(Cl)ccn2)CN1C(=O)c1ccccc1-n1nccn1	51	–
0.01 µM	0.38 µM	0.0018 µM	0.13 µM	C[C@@H]1CC[C@@H](Oc2cc(Br)ccn2)CN1C(=O)c1ccccc1-n1nccn1	37	–
0.01 µM	0.24 µM	0.0006 µM	0.049 µM	C#Cc1ccnc(O[C@@H]2CC[C@@H](C)N(C(=O)c3ccccc3-n3nccn3)C2)c1	23	–
0.009 µM	0.142 µM	0.0026 µM	0.037 µM	Cc1ccc(O[C@@H]2CC[C@@H](C)N(C(=O)c3ccccc3-n3nccn3)C2)nc1	16	–
0.0072 µM	–	0.0004 µM	0.059 µM	C[C@@H]1CC[C@@H](Oc2cc(I)ccn2)CN1C(=O)c1ccccc1-n1nccn1	57	–
0.0067 µM	0.11 µM	0.0002 µM	0.039 µM	CSc1ccnc(O[C@@H]2CC[C@@H](C)N(C(=O)c3ccccc3-n3nccn3)C2)c1	16	–
